Measured values: ChEMBL document CHEMBL1139825, “Kinesin spindle protein (KSP) inhibitors. Part 7: Design and synthesis of 3,3-disubstituted dihydropyrazolobenzoxazines as potent inhibitors of the mitotic kinesin KSP” (Bioorg Med Chem Lett, 2007)
Activity calls are given as the source filed them. The calls are words filed in the database; no cut-off is given here.

What was measured:
[1] = target: T1, Kinesin-like protein KIF11 (Homo sapiens, UniProt P52732); assay: Inhibition of kinesin spindle protein
T1 sequence (P52732 whole entry): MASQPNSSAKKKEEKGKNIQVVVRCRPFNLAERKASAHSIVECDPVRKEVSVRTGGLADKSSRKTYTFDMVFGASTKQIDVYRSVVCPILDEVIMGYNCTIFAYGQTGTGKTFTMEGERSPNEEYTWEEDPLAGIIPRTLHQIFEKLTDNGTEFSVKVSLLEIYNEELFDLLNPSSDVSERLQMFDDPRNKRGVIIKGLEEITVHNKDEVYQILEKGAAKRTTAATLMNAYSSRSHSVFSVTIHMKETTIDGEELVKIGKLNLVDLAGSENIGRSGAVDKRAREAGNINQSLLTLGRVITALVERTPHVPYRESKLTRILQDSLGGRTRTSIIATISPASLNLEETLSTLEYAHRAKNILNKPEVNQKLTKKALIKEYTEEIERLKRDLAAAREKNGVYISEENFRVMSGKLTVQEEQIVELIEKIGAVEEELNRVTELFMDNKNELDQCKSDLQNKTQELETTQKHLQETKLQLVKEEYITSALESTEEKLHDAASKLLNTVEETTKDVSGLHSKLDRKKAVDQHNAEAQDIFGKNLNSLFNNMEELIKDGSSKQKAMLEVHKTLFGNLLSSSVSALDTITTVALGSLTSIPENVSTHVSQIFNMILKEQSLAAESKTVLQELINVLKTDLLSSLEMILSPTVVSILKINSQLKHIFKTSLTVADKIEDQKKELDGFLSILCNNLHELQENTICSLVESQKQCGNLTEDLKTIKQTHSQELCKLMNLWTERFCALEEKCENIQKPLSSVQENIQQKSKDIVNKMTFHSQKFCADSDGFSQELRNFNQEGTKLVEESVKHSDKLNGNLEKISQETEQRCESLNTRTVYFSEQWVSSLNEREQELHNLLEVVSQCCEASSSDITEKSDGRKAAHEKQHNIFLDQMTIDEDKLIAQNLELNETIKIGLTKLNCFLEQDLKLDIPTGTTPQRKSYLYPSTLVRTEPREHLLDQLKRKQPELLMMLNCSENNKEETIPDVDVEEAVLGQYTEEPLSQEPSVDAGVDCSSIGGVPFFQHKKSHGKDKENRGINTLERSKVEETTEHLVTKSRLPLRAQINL

[2] = Ratio of IC50 for KB-V-1 cells to IC50 for KB-3-1 cells after 16 hrs; type: functional, Homo sapiens
Summary of the method: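 Mitotic arrest measured in Pgp-high KB-V-1 cells (derived from parental KB-3-1 by culture with vinblastine; >500-fold higher Pgp mRNA and protein) and in parental KB-3-1 cells. 16 h incubation, 11-point half-log dilution series. Read-out is phospho-nucleolin level. The ratio is the IC50 in KB-V-1 divided by the IC50 in KB-3-1.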

[3] = target: Voltage-gated inwardly rectifying potassium channel KCNH2 (Homo sapiens, UniProt Q12809); assay: Inhibition of hERG expressed in HEK cells; type: toxicity, cell-based, HEK293
[4] = Clearance in dog at 0.25 mg/kg, iv; type: ADME, organism-based, Canis lupus familiaris; set-up: dose 0.25 mg/kg, route intravenous; conditions: in vivo
Summary of the method: (§1)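 Cassette intravenous dosing in dogs, compounds given together as a DMSO solution at 0.25 mg/kg. Two dogs per dose, with the value being their average. Individual determinations fell within ±25% of the mean.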

A2780 = assay: Mitotic arrest in human A2780 cells assessed as G2/M block after 16 hrs; type: functional, cell-based; conditions: A2780, 16 h
Summary of the method: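 A2780 human ovarian carcinoma cells treated 16 h across a 7-point half-log dilution series. Mitosis-specific nucleolin phosphorylation read by electrochemiluminescence: total nucleolin captured on beads via anti-nucleolin antibody, phospho-nucleolin detected with a phospho-specific IgM plus ruthenium-labelled anti-mouse IgM. EC50 is the mean of at least two independent determinations.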

[5] = Half life in dog at 0.25 mg/kg, iv; type: ADME, organism-based, Canis lupus familiaris; set-up: dose 0.25 mg/kg, route intravenous; conditions: in vivo; summary of the method: as §1
Canis familiaris [6] = species on record: Canis familiaris; assay: Induction of QTc prolongation in canine cardiovascular model; type: functional, organism-based; conditions: Canis lupus familiaris; Heart
[7] = Solubility at pH 4; type: physicochemical; conditions: buffer
Canis familiaris [8] = species on record: Canis familiaris; assay: Induction of QTc prolongation in canine cardiovascular model at 35 uM; type: functional, organism-based; conditions: Canis lupus familiaris, Heart

Voltage-gated inwardly rectifying potassium channel KCNH2, sequence (Q12809 whole entry): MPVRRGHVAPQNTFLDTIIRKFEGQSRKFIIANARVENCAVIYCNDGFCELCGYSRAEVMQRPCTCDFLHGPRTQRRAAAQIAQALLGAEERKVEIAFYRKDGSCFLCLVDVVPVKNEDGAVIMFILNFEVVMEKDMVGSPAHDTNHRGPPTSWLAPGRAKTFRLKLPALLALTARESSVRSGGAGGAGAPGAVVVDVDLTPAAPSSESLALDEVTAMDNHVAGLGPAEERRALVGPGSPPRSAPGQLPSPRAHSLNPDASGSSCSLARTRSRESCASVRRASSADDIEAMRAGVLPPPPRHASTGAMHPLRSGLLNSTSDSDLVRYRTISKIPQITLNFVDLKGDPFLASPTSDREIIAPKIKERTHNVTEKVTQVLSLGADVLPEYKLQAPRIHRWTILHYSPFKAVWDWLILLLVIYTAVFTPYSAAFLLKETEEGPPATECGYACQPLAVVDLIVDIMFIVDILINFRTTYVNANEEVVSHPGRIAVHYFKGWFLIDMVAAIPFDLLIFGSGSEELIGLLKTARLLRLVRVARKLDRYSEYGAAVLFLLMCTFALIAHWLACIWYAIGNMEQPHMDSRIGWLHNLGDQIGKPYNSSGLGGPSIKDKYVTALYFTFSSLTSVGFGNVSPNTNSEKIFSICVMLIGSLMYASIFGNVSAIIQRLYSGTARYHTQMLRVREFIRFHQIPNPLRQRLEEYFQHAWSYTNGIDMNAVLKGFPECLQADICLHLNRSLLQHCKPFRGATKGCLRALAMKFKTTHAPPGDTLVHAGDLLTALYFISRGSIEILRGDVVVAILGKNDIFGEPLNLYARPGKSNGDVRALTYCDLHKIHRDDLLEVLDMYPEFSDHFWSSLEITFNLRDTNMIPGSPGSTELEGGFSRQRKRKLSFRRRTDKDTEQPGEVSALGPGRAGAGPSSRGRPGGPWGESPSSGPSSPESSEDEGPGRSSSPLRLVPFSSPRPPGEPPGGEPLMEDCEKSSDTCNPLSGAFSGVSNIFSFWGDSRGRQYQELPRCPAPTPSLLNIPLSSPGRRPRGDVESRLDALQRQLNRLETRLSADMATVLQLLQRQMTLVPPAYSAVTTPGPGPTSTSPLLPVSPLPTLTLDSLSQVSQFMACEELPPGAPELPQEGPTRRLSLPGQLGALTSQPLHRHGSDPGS

## CC(=O)C1=NN2c3cc(C)ccc3OC[C@H]2[C@@]1(CCCN(C)C)c1ccccc1
[1]
  IC50: 1.8 nM
[2]
  Ratio IC50: 2.3
[3]
  IC50: 2400 nM
[4]
  clearance: 37 mL/min/kg
A2780
  EC50: 6.4 nM
[5]
  half-life: 8.3 h

## CC(=O)C1=NN(c2cc(F)ccc2F)C[C@@]1(CCCN1CCN(C(C)=O)CC1)c1ccccc1
[1]
  IC50: 3 nM
Canis familiaris [6]
  Activity: Active

## CC(=O)C1=NN2c3cc(F)ccc3OC[C@H]2[C@@]1(CCCN1CCNCC1)c1ccccc1
[1]
  IC50: 4.3 nM
[2]
  Ratio IC50: 40
[3]
  IC50: 4600 nM
[4]
  clearance: 40 mL/min/kg
A2780
  EC50: 5 nM
[5]
  half-life: 3.5 h

## CC(=O)C1=NN2c3cc(C)ccc3OC[C@H]2[C@@]1(CCCN1CCOCC1)c1ccccc1
[1]
  IC50: 1 nM
[2]
  Ratio IC50: 1.4
[3]
  IC50: 6300 nM
A2780
  EC50: 11 nM

## CC(=O)C1=NN2c3cc(F)ccc3OC[C@H]2[C@@]1(CCCN1CCOCC1)c1ccccc1
[1]
  IC50: 0.4 nM
[2]
  Ratio IC50: 0.8
[3]
  IC50: 6100 nM
A2780
  EC50: 4.4 nM

## CC(=O)C1=NN2c3cc(F)ccc3OC[C@H]2[C@@]1(CCCN)c1ccccc1
[1]
  IC50: 0.5 nM
[2]
  Ratio IC50: 1.7
[3]
  IC50: 940 nM
A2780
  EC50: 2.5 nM

## CC(=O)C1=NN2c3cc(F)ccc3OC[C@H]2[C@H]1c1ccccc1
[1]
  IC50: 155 nM

## CC(=O)C1=NN2c3cc(Cl)ccc3OC[C@H]2[C@@]1(CCCN(C)C)c1ccccc1
[1]
  IC50: 1 nM
A2780
  EC50: 4.8 nM

## CC(=O)C1=NN2c3cc(Cl)ccc3OC[C@H]2C1(CCCN1CCOCC1)c1ccccc1 (mixture of isomers)
[1]
  IC50: 1.8 nM
[2]
  Ratio IC50: 1.5
[3]
  IC50: 3300 nM
A2780
  EC50: 13 nM

## CC(=O)C1=NN2c3cc(Cl)ccc3OC[C@H]2[C@@]1(CCCN1CCN(C(C)=O)CC1)c1ccccc1
[1]
  IC50: 1 nM
[2]
  Ratio IC50: 1.6
[3]
  IC50: 5600 nM
A2780
  EC50: 9 nM

## CC(=O)C1=NN2c3cc(F)ccc3OC[C@H]2[C@@]1(CCCN1CCN(C(C)=O)CC1)c1ccccc1
[1]
  IC50: 1.6 nM
[7]
  solubility: > 4000 µg/mL
Canis familiaris [8]
  Activity: inactive
[4]
  clearance: 14 mL/min/kg
A2780
  EC50: 5 nM
[5]
  half-life: 5.6 h

## CC(=O)C1=NN2c3cc(F)ccc3OC[C@H]2[C@@]1(CCCN(C)C)c1ccccc1
[1]
  IC50: 1.6 nM
[2]
  Ratio IC50: 2.3
[3]
  IC50: 5940 nM
[4]
  clearance: 52 mL/min/kg
A2780
  EC50: 7.4 nM
[5]
  half-life: 5.7 h

## CC(=O)C1=NN2c3cc(F)ccc3OC[C@H]2[C@@]1(CCCN1CCNC(=O)CC1)c1ccccc1
[1]
  IC50: 1.5 nM
[2]
  Ratio IC50: 3.3
[3]
  IC50: 17000 nM
[4]
  clearance: 15 mL/min/kg
A2780
  EC50: 6.9 nM
[5]
  half-life: 2.4 h

## CC(=O)C1=NN2c3cc(F)ccc3OC[C@H]2[C@@]1(CCCO)c1ccccc1
[1]
  IC50: 5.2 nM
[2]
  Ratio IC50: 0.6
[3]
  IC50: 18000 nM
A2780
  EC50: 11 nM

## CC(=O)C1=NN2c3ccccc3OC[C@H]2[C@H]1c1ccccc1
[1]
  IC50: 800 nM

## CC(=O)C1=NN2c3cc(F)ccc3OC[C@H]2[C@@]1(CCCN1CCC(=O)N(C)CC1)c1ccccc1
[1]
  IC50: 0.9 nM
[2]
  Ratio IC50: 2.6
[3]
  IC50: 9600 nM
[4]
  clearance: 11 mL/min/kg
A2780
  EC50: 4.8 nM
[5]
  half-life: 3.9 h
